As a reminder, the ΔTm is the shift of the melting midpoint relative to a reference.

From ChEMBL document CHEMBL1152237, “Sequence specific and high affinity recognition of 5'-ACGCGT-3' by rationally designed pyrrole-imidazole H-pin polyamides: thermodynamic and structural studies” (Bioorg Med Chem, 2008) come the findings set out here.

Structures are written as SMILES. Active and inactive are the calls of the source. The rule behind the calls is not given here. Bounds are passed on as bounds.

Assay [1] in a line: Binding affinity to 5'ACCGGT3' sequence of non-cognate DNA assessed as heat change by isothermal titration colorimetry. In a few lines: (§1)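 ITC at 25, 30 and 35 °C. DNA (2 µM in PO 5) was titrated with ligand (0.5 mM in PO 5) in 3 µL injections every 300 s, 50 injections in total. One-site model fit, with a linear fit subtracted to remove non-specific heat. ΔG was taken from SPR Keq as −RT ln Keq.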

The subject of assay [2] is Nucleic Acid. The experiment in a line: Binding affinity to 5'ACGCGT3' sequence of cognate DNA assessed as change in melting temperature by thermal denaturation method. The class given is nucleic-acid assay. The method in brief: (§2)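 Thermal melting in PO 0 buffer (10 mM sodium phosphate, 1 mM EDTA, pH 6.2). Oligonucleotides were reannealed first (70 °C for 1 min, then cooled to RT). Ramp from 25 to 95 °C at 0.5 °C/min, with Abs260 recorded every 0.5 °C. Tm was taken as the maximum of the first derivative, and ΔTm was the shift on ligand binding.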

Assay [3] can be described thus: Binding affinity to 5'ACGCGT3' sequence of cognate DNA by surface plasmon resonance method. The method in brief: (§3)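 SPR at 25 °C in degassed MES buffer (200 mM Na+, 10 mM MES, 1 mM EDTA, surfactant P20, pH 6.25). DNA hairpins were immobilized to about 400 RU, with one flow cell left blank. Ligand (0.1–400 nM) was injected at 20 µL/min for 12.5 min, then dissociated for 20 min. The surface was regenerated with 500 mM NaCl/25 mM NaOH. Global 1:1 kinetic fit; Keq = ka/kd.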
On the technique in general: Surface plasmon resonance follows binding to a sensor surface in real time, without labels.

A short description of assay [4]: Binding affinity to 5'AAATTT3' sequence of non-cognate DNA assessed as heat change by isothermal titration colorimetry. In a few lines: as §1
A short description of assay [5]: Binding affinity to 5'AAATTT3' sequence of non-cognate DNA by surface plasmon resonance method. The method in brief:
as §3

Assay [6] is described as follows: Binding affinity to 5'ACCGGT3' sequence of non-cognate DNA by surface plasmon resonance method. The method in brief:
as §3

The subject of assay [7] is Nucleic Acid. Briefly: Binding affinity to 5'AAATTT3' sequence of non-cognate DNA assessed as change in melting temperature by thermal denaturation method. The class given is nucleic-acid assay. The method in brief: as §2
Assay [8] can be described thus: Binding affinity to 5'ACGCGT3' sequence of cognate DNA assessed as exothermic enthalpy at 25 to 50 degC by isothermal titration colorimetry. A general note: Isothermal titration calorimetry measures the heat released or taken up as one component is titrated into another.
For assay [9], the system named is Nucleic Acid. Briefly: Binding affinity to 5'ACCGGT3' sequence of non-cognate DNA assessed as change in melting temperature by thermal denaturation method. The class given is nucleic-acid assay. In a few lines:
as §2

Assay [10] in a line: Binding affinity to 5'ACGCGT3' sequence of cognate DNA at 0.5 uM by DnaseI footprinting assay. The method in brief:
(§4)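 DNA was incubated 30 min with ligand in TN buffer (10 mM Tris, 10 mM NaCl, pH 7). Digestion ran 3 min with DNase I in buffer containing NaCl, MgCl2 and MnCl2, then stopped on dry ice. Products were resolved on a 10% polyacrylamide/7.5 M urea gel and read by autoradiography.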

The nature of assay [11]: Binding affinity to 5'ACGTGT3' sequence of cognate DNA at 5 uM by DnaseI footprinting assay. In a few lines:
as §4

Take `CN(C)CCNC(=O)c1nc(NC(=O)c2cc(NC(=O)c3nc(NC=O)cn3C)cn2CCOCCOCCn2cc(NC(=O)c3nc(NC=O)cn3C)cc2C(=O)Nc2cn(C)c(C(=O)NCCN(C)C)n2)cn1C`: the result in assay [1] and in [4] was inactive. For the same compound, the ΔTm in the assay with Nucleic Acid [2] was more than 30 °C; with Nucleic Acid [7] it was 9.3 °C; in the assay on Nucleic Acid [9] it was 14.1 °C. For the same compound, the figures for the K in assay [3], in [5] and in [6] were 2 ×10¹⁰ /M, 5 ×10⁵ /M and 1.1 ×10⁸ /M, respectively. In addition, the outcome in assay [8] was Active.
Turning to `CN(C)CCNC(=O)c1nc(NC(=O)c2cc(NC(=O)c3nc(NC(=O)c4cccn4C)cn3C)cn2C)cn1C`, the result in assay [10] and in [11] was Active. Further, the ΔTm worked out at 3 °C with Nucleic Acid [2], 0.1 °C with Nucleic Acid [7] and 0.1 °C with Nucleic Acid [9]. The compound further came in with a K in assay [3] of 7.1 ×10⁶ /M.
Take `CN(C)CCNC(=O)c1nc(NC(=O)c2cc(NC(=O)c3nc(NC=O)cn3C)cn2C)cn1C`: the result in assay [1] and in [4] was inactive. Besides, the ΔTm stood at 7.8 °C with Nucleic Acid [2], 0.9 °C with Nucleic Acid [7] and 1.1 °C in the assay with Nucleic Acid [9]. Further, the values for the K in assay [3], in assay [5] and in assay [6] were 1.9 ×10⁸ /M, 5.3 ×10⁴ /M and 2.2 ×10⁵ /M, respectively.
